Measurements published in ChEMBL document CHEMBL4346654 (Eur J Med Chem, 2019).
In brackets after ≈: the same amount, converted by molar mass.

Tests used:
Streptococcus pneumoniae [1] = experiment: Selectivity ratio of MBC to MIC for Streptococcus pneumoniae 07P390 expressing constitutive ermB gene; format: functional
Summary of the method: (§1)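 Isolates were identified by 16S rDNA sequencing. MIC was determined by CLSI-recommended two-fold broth dilution. For MBC, samples from 1–8 fold MIC were transferred to culture medium and subcultured for 24 h without antibiotic.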

Staphylococcus aureus [2] = experiment: Selectivity ratio of MBC to MIC for MLS-resistant Staphylococcus aureus PU 20 expressing constitutive ermC gene; format: functional
Summary of the method: (§2)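 MBC/MIC ratio. MIC was measured by CLSI standard two-fold broth dilution. MBC was measured by transferring samples at 1–8 fold MIC to culture medium and subculturing for 24 h without antibiotic. Isolates were identified by 16S rDNA sequencing.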

Streptococcus pyogenes [3] = experiment: Antibacterial activity against MLS-resistant Streptococcus pyogenes 01-968 expressing inducible ermB gene assessed as reduction in microbial growth by CLSI based two-fold broth dilution method; format: functional
Streptococcus pneumoniae [4] = experiment: Bactericidal activity against erythromycin-susceptible Streptococcus pneumoniae ATCC49619 pretreated followed by subculture in absence of compound measured after 24 hrs; format: functional; summary of the method: as §1
Streptococcus pneumoniae [5] = experiment: Bactericidal activity against penicillin-susceptible Streptococcus pneumoniae PU 09 expressing mef gene pretreated followed by subculture in absence of compound measured after 24 hrs; format: functional; summary of the method: as §1
Staphylococcus aureus [6] = experiment: Antibacterial activity against MLS-resistant Staphylococcus aureus PU 20 expressing constitutive ermC gene assessed as reduction in microbial growth by CLSI based two-fold broth dilution method; format: functional
Streptococcus pyogenes [7] = experiment: Bactericidal activity against MLS-resistant Streptococcus pyogenes 01-968 expressing inducible ermB gene pretreated followed by subculture in absence of compound measured after 24 hrs; format: functional
Summary of the method: (§3)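 MBC assay. Following MIC determination by CLSI standard two-fold broth dilution, samples at 1–8 fold MIC were transferred to fresh culture medium. They were subcultured for 24 h without antibiotic. Isolates were identified by 16S rDNA sequencing. S. aureus ATCC 29213 was used as a control strain.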

Streptococcus pneumoniae [8] = experiment: Antibacterial activity against erythromycin-susceptible Streptococcus pneumoniae ATCC49619 assessed as reduction in microbial growth by CLSI based two-fold broth dilution method; format: functional
Haemophilus influenzae [9] = experiment: Bactericidal activity against azithromycin-susceptible Haemophilus influenzae ATCC 49247 pretreated followed by subculture in absence of compound measured after 24 hrs; format: functional; summary of the method: as §1
Staphylococcus aureus [10] = experiment: Bactericidal activity against MLS-resistant Staphylococcus aureus PU 20 expressing constitutive ermC gene pretreated followed by subculture in absence of compound measured after 24 hrs; format: functional; summary of the method: as §3
Staphylococcus aureus [11] = experiment: Selectivity ratio of MBC to MIC for MLS/methicillin-resistant Staphylococcus aureus PU 32 expressing inducible ermA gene; format: functional; summary of the method: as §2
Streptococcus pneumoniae [12] = experiment: Antibacterial activity against penicillin-susceptible Streptococcus pneumoniae PU 09 expressing mef gene assessed as reduction in microbial growth by CLSI based two-fold broth dilution method; format: functional
Haemophilus influenzae [13] = experiment: Antibacterial activity against azithromycin-susceptible Haemophilus influenzae ATCC 49247 assessed as reduction in microbial growth by CLSI based two-fold broth dilution method; format: functional
Streptococcus pneumoniae [14] = experiment: Bactericidal activity against Streptococcus pneumoniae 07P390 expressing constitutive ermB gene pretreated followed by subculture in absence of compound measured after 24 hrs; format: functional; summary of the method: as §1
Haemophilus influenzae [15] = experiment: Selectivity ratio of MBC to MIC for azithromycin-susceptible Haemophilus influenzae ATCC 49247; format: functional; summary of the method: as §1
Streptococcus pneumoniae [16] = experiment: Selectivity ratio of MBC to MIC for penicillin-susceptible Streptococcus pneumoniae PU 09 expressing mef gene; format: functional; summary of the method: as §1
Streptococcus pneumoniae [17] = experiment: Selectivity ratio of MBC to MIC for erythromycin-susceptible Streptococcus pneumoniae ATCC49619; format: functional; summary of the method: as §1
Streptococcus pyogenes [18] = experiment: Selectivity ratio of MBC to MIC for MLS-resistant Streptococcus pyogenes 01-968 expressing inducible ermB gene; format: functional; summary of the method: as §2
Streptococcus pneumoniae [19] = experiment: Antibacterial activity against Streptococcus pneumoniae 07P390 expressing constitutive ermB gene assessed as reduction in microbial growth by CLSI based two-fold broth dilution method; format: functional
Staphylococcus aureus [20] = experiment: Bactericidal activity against MLS/methicillin-resistant Staphylococcus aureus PU 32 expressing inducible ermA gene pretreated followed by subculture in absence of compound measured after 24 hrs; format: functional; summary of the method: as §3
Staphylococcus aureus [21] = experiment: Antibacterial activity against MLS-resistant Staphylococcus aureus PU 32 expressing inducible ermA gene assessed as reduction in microbial growth by CLSI based two-fold broth dilution method; format: functional
Streptococcus pyogenes [22] = experiment: Bactericidal activity against Streptococcus pyogenes 12-207 expressing mef gene pretreated followed by subculture in absence of compound measured after 24 hrs; format: functional; summary of the method: as §1
[23] = AUC (0 to t) in Sprague-Dawley rat at 20 mg/kg, po after 0.25 to 24 hrs by LC-MS/MS analysis; format: ADME, organism-based; parameters: time upper 24 hr, dose 20 mg/kg, time lower 0.25 hr, route oral; conditions: in vivo
Summary of the method: (§4)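 Male SD rats were given a single 20 mg/Kg oral dose. Blood was sampled at 0.25, 0.5, 1, 2, 4, 6, 8 and 24 h and centrifuged at 2500 g for 5 min at 4 °C. Drug levels were quantified by LC-MS/MS. t1/2, Cmax, Tmax, CL, MRT and AUC were calculated from the concentration–time data.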

Moraxella catarrhalis [24] = experiment: Selectivity ratio of MBC to MIC for erythromycin-susceptible Moraxella catarrhalis 13L332; format: functional; summary of the method: as §1
[25] = AUCinfinity in Sprague-Dawley rat at 20 mg/kg, po after 0.25 to 24 hrs by LC-MS/MS analysis; format: ADME, organism-based; parameters: dose 20 mg/kg, time infinity, route oral; conditions: Sprague-Dawley, in vivo; summary of the method: as §4
Streptococcus pyogenes [26] = experiment: Selectivity ratio of MBC to MIC for Streptococcus pyogenes 12-207 expressing mef gene; format: functional; summary of the method: as §1
Moraxella catarrhalis [27] = experiment: Antibacterial activity against erythromycin-susceptible Moraxella catarrhalis 13L332 assessed as reduction in microbial growth by CLSI based two-fold broth dilution method; format: functional
[28] = MRT in Sprague-Dawley rat at 20 mg/kg, po after 0.25 to 24 hrs by LC-MS/MS analysis; format: ADME, organism-based; conditions: in vivo; summary of the method: as §4
[29] = Cmax in Sprague-Dawley rat at 20 mg/kg, po after 0.25 to 24 hrs by LC-MS/MS analysis; format: ADME, organism-based; parameters: dose 20 mg/kg, route oral; conditions: in vivo; summary of the method: as §4
Cytochrome P450 3A4 = Cytochrome P450 3A4 (Homo sapiens, UniProt P08684); experiment: Inhibition of CYP3A4 in human liver microsomes assessed as reduction in metabolite formation using midazolam as substrate incubated for 10 mins in presence of NADPH by HPLC based mass spectrometric method; format: ADME
Summary of the method: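 Human liver microsome CYP3A4 with midazolam substrate in 0.1 M potassium phosphate buffer was prewarmed at 37 °C for 5 min. Compound and 25 mM NADPH solution (stock) were added, then incubated at 37 °C for 10 min. Ketoconazole served as the positive inhibitor. Metabolite was measured by UPLC–triple quadrupole MS as the metabolite/internal standard peak area ratio, and IC50 was derived by curve fitting.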

Streptococcus pyogenes [30] = experiment: Antibacterial activity against Streptococcus pyogenes 12-207 expressing mef gene assessed as reduction in microbial growth by CLSI based two-fold broth dilution method; format: functional
Streptococcus pyogenes [31] = experiment: Selectivity ratio of MBC to MIC for MLS-resistant Streptococcus pyogenes 12-206 expressing constitutive ermA gene; format: functional; summary of the method: as §2
Streptococcus pyogenes [32] = experiment: Antibacterial activity against MLS-resistant Streptococcus pyogenes 12-206 expressing constitutive ermA gene assessed as reduction in microbial growth by CLSI based two-fold broth dilution method; format: functional
[33] = Systemic plasma clearance in Sprague-Dawley rat at 20 mg/kg, po after 0.25 to 24 hrs by LC-MS/MS analysis; format: ADME, organism-based; summary of the method: as §4
Moraxella catarrhalis [34] = experiment: Bactericidal activity against erythromycin-susceptible Moraxella catarrhalis 13L332 pretreated followed by subculture in absence of compound measured after 24 hrs; format: functional; summary of the method: as §1
[35] = Half life in Sprague-Dawley rat at 20 mg/kg, po after 0.25 to 24 hrs by LC-MS/MS analysis; format: ADME, organism-based; conditions: in vivo; summary of the method: as §4
[36] = Tmax in Sprague-Dawley rat at 20 mg/kg, po after 0.25 to 24 hrs by LC-MS/MS analysis; format: ADME, organism-based; conditions: in vivo; summary of the method: as §4
Streptococcus pyogenes [37] = experiment: Bactericidal activity against MLS-resistant Streptococcus pyogenes 12-206 expressing constitutive ermA gene pretreated followed by subculture in absence of compound measured after 24 hrs; format: functional; summary of the method: as §3

Cytochrome P450 3A4, sequence (P08684 whole entry): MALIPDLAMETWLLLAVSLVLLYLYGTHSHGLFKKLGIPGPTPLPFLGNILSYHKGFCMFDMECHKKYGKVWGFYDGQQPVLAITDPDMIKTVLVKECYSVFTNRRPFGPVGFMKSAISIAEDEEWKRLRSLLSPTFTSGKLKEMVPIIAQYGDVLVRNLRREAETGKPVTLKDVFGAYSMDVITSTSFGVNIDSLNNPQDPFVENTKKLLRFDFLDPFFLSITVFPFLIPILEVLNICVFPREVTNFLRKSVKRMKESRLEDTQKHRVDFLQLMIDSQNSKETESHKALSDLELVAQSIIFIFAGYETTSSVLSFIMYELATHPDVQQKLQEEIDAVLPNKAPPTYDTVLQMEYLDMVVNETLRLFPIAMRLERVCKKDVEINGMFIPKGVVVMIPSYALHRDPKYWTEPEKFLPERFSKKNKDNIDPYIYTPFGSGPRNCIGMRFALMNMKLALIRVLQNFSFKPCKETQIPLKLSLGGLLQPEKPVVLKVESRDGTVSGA

Compound	Selectivity ratio (Streptococcus pneumoniae [1])	Selectivity ratio (Staphylococcus aureus [2])	MIC (Streptococcus pyogenes [3]) [µg/mL]	MBC (Streptococcus pneumoniae [4]) [µg/mL]	MBC (Streptococcus pneumoniae [5]) [µg/mL]	MIC (Staphylococcus aureus [6]) [µg/mL]	MBC (Streptococcus pyogenes [7]) [µg/mL]	MIC (Streptococcus pneumoniae [8]) [µg/mL]	MBC (Haemophilus influenzae [9]) [µg/mL]	Selectivity ratio (Staphylococcus aureus [11])	MIC (Streptococcus pneumoniae [12]) [µg/mL]	MIC (Haemophilus influenzae [13]) [µg/mL]	MBC (Streptococcus pneumoniae [14]) [µg/mL]	Selectivity ratio (Haemophilus influenzae [15])	Selectivity ratio (Streptococcus pneumoniae [16])	Selectivity ratio (Streptococcus pneumoniae [17])	Selectivity ratio (Streptococcus pyogenes [18])	MIC (Streptococcus pneumoniae [19]) [µg/mL]	MBC (Staphylococcus aureus [20]) [µg/mL]	MIC (Staphylococcus aureus [21]) [µg/mL]	also measured
CC[C@H]1OC(=O)[C@@](C)(F)C(=O)[C@H](C)[C@@H](O[C@@H]2O[C@H](C)C[C@H](N(C)C)[C@H]2O)[C@](C)(OC)C[C@@H](C)/C(=N\OCC#Cc2ccc3c(c2)c(=O)c(C(=O)O)cn3C2CC2)[C@H](C)[C@H]2OC(=O)O[C@@]21C	8	4	0.25	0.5 (≈ 0.548 µM)	4 (≈ 4.39 µM)	32	2 (≈ 2.19 µM)	0.25	16 (≈ 17.5 µM)	4	2	8	32 (≈ 35.1 µM)	2	2	2	8	4	4 (≈ 4.39 µM)	1	MBC (Staphylococcus aureus [10]): 128 µg/mL (≈ 140 µM)
CC[C@H]1OC(=O)[C@@](C)(F)C(=O)[C@H](C)[C@@H](O[C@@H]2O[C@H](C)C[C@H](N(C)C)[C@H]2O)[C@](C)(OC)C[C@@H](C)/C(=N\OC/C=C/c2cnc3ccccc3c2N)[C@H](C)[C@H]2OC(=O)O[C@@]21C	1	2	0.016	0.25 (≈ 0.302 µM)	2 (≈ 2.41 µM)	64	> 0.125	0.125	32 (≈ 38.6 µM)	8	2	16	32 (≈ 38.6 µM)	2	1	2	>8	32	8 (≈ 9.65 µM)	1	MBC (Staphylococcus aureus [10]): 128 µg/mL (≈ 154 µM)
CC[C@H]1OC(=O)[C@@](C)(F)C(=O)[C@H](C)[C@@H](O[C@@H]2O[C@H](C)C[C@H](N(C)C)[C@H]2O)[C@](C)(OC)C[C@@H](C)/C(=N\OCCCc2ccc3c(c2)c(=O)c(C(=O)O)cn3C2CC2)[C@H](C)[C@H]2OC(=O)O[C@@]21C	2	2	0.125	0.25 (≈ 0.273 µM)	2 (≈ 2.18 µM)	64	> 1	0.125	32 (≈ 34.9 µM)	2	2	16	16 (≈ 17.5 µM)	2	1	2	>8	8	8 (≈ 8.73 µM)	4	MBC (Staphylococcus aureus [10]): 128 µg/mL (≈ 140 µM)
CC[C@H]1OC(=O)[C@H](C)C(=O)[C@H](C)[C@@H](O[C@@H]2O[C@H](C)C[C@H](N(C)C)[C@H]2O)[C@](C)(OC)C[C@@H](C)C(=O)[C@H](C)[C@H]2N(CCCCn3cnc(-c4cccnc4)c3)C(=O)O[C@]12C [TELITHROMYCIN]	>=8	–	–	–	0.5 to 4 (≈ 0.616 to 4.93 µM)	> 256	0.016 to 0.125 (≈ 0.0197 to 0.154 µM)	–	16 (≈ 19.7 µM)	>=4 - 8	0.25 to 0.5	4	0.125 to 1 (≈ 0.154 to 1.23 µM)	4	2 - 8	1 - 4	>=4 - 8	0.016 to 0.125	≥ 1	0.125 to 0.25	MBC (Streptococcus pyogenes [22]): 1 µg/mL (≈ 1.23 µM); AUC(0-t) [23]: 897 ng·h/mL; Selectivity ratio (Moraxella catarrhalis [24]): >8; AUC(0-inf) [25]: 927 ng·h/mL; Selectivity ratio (Streptococcus pyogenes [26]): 4; MIC (Moraxella catarrhalis [27]): 0.25 µg/mL; MRT [28]: 3.27 h; Cmax [29]: 204 ng/mL; IC50 (Cytochrome P450 3A4): 11.8 µM; MIC (Streptococcus pyogenes [30]): 0.25 µg/mL; Selectivity ratio (Streptococcus pyogenes [31]): >8; MIC (Streptococcus pyogenes [32]): 0.031 µg/mL; CL/F [33]: 363 mL/min/kg; MBC (Moraxella catarrhalis [34]): > 2 µg/mL; half-life [35]: 1.22 h; Tmax [36]: 2 h; MBC (Streptococcus pyogenes [37]): > 0.25 µg/mL
